Measurements from paper PMC8010999 (Journal of medicinal chemistry, 2020).
Blank lines part the entries; values can stand above or below the compound they belong to.

Key:
MMP-12 = MMP-12 (Mus musculus, UniProt P34960); experiment: 99mTc-AGA-2 binding specificity; conditions: co-incubation with 500-fold molar excess, P < 0.001
Method in brief: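 Tissues came from Apoe−/− mice given angiotensin II (1,000 ng/kg/min) by subcutaneous minipump for 4 weeks. Tracer binding was compared in aneurysmal aorta and in normal-size infrarenal aorta, with or without MMP inhibitors.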

rhMMP-12 = rhMMP-12 (Homo sapiens, UniProt P39900); experiment: MMP affinity determination; format: biochemical
Chain of rhMMP-12 (P39900 106-470): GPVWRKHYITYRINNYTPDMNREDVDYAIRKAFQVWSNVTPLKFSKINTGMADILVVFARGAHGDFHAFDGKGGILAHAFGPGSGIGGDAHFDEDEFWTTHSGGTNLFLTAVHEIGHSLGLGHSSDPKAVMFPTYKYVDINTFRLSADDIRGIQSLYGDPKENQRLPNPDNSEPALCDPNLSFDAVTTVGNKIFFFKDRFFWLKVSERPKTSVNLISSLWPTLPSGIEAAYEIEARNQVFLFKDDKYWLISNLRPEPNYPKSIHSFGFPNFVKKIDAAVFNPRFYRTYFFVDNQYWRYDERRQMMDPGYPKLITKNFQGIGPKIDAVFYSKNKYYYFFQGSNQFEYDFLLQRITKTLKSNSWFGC
Method in brief: (§1)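 Inhibition constants were derived from the kinetic effect of the test compound on MMP cleavage of the fluorogenic substrate Mca-Lys-Pro-Leu-Gly-Leu-Dpa-Ala-Arg-NH2. Conditions: 50 mM Tris/HCl pH 6.8, 10 mM CaCl2, 25 °C, with 0.2–0.5 nM enzyme. […] Fluorescence was monitored, and Ki was obtained by the Horovitz–Levitzki method.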

rhMMP-7 = target: T1, rhMMP-7 (Homo sapiens, UniProt P09237); experiment: MMP affinity determination; format: biochemical; conditions: relative to CGA
T1 sequence (P09237 95-267): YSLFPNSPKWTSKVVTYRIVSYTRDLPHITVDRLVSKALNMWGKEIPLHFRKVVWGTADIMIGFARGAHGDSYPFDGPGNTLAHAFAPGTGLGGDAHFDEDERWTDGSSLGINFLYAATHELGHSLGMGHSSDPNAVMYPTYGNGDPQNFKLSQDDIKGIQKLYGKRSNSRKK
Method in brief: as §1

Chain of MMP-12 (P34960 110-473): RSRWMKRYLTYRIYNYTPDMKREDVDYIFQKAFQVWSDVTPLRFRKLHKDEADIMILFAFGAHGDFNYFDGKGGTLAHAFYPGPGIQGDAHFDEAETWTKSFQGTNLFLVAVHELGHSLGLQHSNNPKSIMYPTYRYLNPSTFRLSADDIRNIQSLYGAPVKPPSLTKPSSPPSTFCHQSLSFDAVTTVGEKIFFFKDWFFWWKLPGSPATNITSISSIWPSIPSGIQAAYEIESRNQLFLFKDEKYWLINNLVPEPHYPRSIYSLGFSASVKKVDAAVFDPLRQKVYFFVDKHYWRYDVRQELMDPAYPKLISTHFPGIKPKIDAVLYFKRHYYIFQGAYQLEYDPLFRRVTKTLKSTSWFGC

effect on 99mTc-AGA-2 binding to AAA tissue (MMP-12): significantly reduced
Compound: CNC(=O)[C@H](Cc1c[nH]c2ccccc12)NC(=O)[C@@H](CC(=O)NO)CC(C)C [GM6001, reference compound]

selectivity for rhMMP-12 relative to rhMMP-7 (rhMMP-12; against rhMMP-7): at least 12 folds
Compound: CC(C)C[C@H]1C(=O)N[C@H](C(=O)N[C@@H](CCC(=O)O)C(=O)O)Cc2ccc(cc2)OCCC[C@@H]1C(=O)NO [CGA-1]

Compound: CC(C)C[C@H]1C(=O)N[C@H](C(=O)O)Cc2ccc(cc2)OCCC[C@@H]1C(=O)NO [CGA]
selectivity for rhMMP-12 relative to rhMMP-13 (rhMMP-12; against rhMMP-13): 28 folds

drop in potency for MMP-7 on ring opening from cyclic CGA to acyclic AGA (rhMMP-7): 10 fold
drop in potency for MMP-12 on ring opening from cyclic CGA to acyclic AGA (rhMMP-12; relative to CGA): 10 fold
effect on 99mTc-AGA-2 binding to AAA tissue (MMP-12): significantly reduced
Compound: CC(C)C[C@H](CC(=O)NO)C(=O)N[C@@H](Cc1ccccc1)C(=O)O [AGA]
